The results in this text go back to ChEMBL document CHEMBL3085704, “Methyl-thiazoles: a novel mode of inhibition with the potential to develop novel inhibitors targeting InhA in Mycobacterium tuberculosis” (J Med Chem, 2013).

Data set [1] addresses T1, Enoyl-[acyl-carrier-protein] reductase [NADH] (Mycobacterium tuberculosis, UniProt P9WGR1).
T1 sequence (P9WGR1 whole entry): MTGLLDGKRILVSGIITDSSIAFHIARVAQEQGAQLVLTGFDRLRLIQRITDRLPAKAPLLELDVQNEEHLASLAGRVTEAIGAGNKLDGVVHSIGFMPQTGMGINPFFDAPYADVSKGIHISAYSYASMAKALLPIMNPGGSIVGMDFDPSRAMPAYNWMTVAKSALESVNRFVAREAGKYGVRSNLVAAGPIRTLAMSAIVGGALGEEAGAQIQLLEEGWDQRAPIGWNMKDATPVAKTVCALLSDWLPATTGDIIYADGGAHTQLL
As to the kind of experiment: Inhibition of wild type Mycobacterium tuberculosis inhA.

Data set [2] deals with T1, Enoyl-[acyl-carrier-protein] reductase [NADH]. Briefly: Inhibition of Mycobacterium tuberculosis full length inhA expressed in Escherichia coli BL21 preincubated for 15 mins by fluorescence based assay in presence of NADH.
The subject of data set [3] is Mycobacterium tuberculosis. Briefly: Antimycobacterial activity against Mycobacterium tuberculosis H37Rv ATCC 27294 assessed as parasite growth inhibition after 7 days by Alamar Blue assay. As to conditions: H37Rv ATCC 27294, 168 h. In kind it is functional. A general note: Resazurin is reduced to fluorescent resorufin, in cell work by metabolically active cells.
Data set [4] has as its target Cytochrome P450 3A4 (Homo sapiens, UniProt P08684). As to the kind of experiment: Inhibition of CYP3A4 (unknown origin). The format is ADME.
Data set [5] in a line: Fraction unbound in plasma (unknown origin). The format is ADME, cell-free.
Data set [6] is described as follows: Aqueous solubility of the compound. The format is physicochemical. As to conditions: buffer.
The nature of data set [7]: Cytotoxicity against human A549 cells assessed as growth inhibition after 7 days by Alamar Blue assay. Particulars: read-out: MIC. In kind it is cell-based.
Data set [8] has as its target T1, Enoyl-[acyl-carrier-protein] reductase [NADH]. As to the kind of experiment: Binding affinity to Mycobacterium tuberculosis NADH-bound form of full length inhA (1 to 255) by SPR assay. Background: SPR reads the build-up and loss of mass on a sensor chip optically.
For data set [9] the target is unchanged. Briefly: Binding affinity to Mycobacterium tuberculosis NADH-bound form full length inhA (1 to 255) by isothermal titration calorimetry assay. An outline of the steps: (§1)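 InhA titrated with compound by isothermal titration calorimetry, either as apo enzyme or pre-bound to NADH or NAD+ cofactor. No enoyl-ACP substrate was present. ITC data were used mainly to derive Kd and binding stoichiometry.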
For orientation: ITC needs no label: the signal is the heat of the interaction.

Data set [10] shares this target. Briefly: Binding affinity to Mycobacterium tuberculosis NAD+-bound form of full length inhA (1 to 255) by isothermal titration calorimetry assay. Summed up: as §1
In data set [11] the target is T2, Enoyl-[acyl-carrier-protein] reductase [NADH] (Mycobacterium tuberculosis) (UniProt P9WGR1).
T2 sequence (whole entry): T1 sequence (P9WGR1 whole entry)
As to conditions: 50 uM.

Data set [12] addresses T2, Enoyl-[acyl-carrier-protein] reductase [NADH] (Mycobacterium tuberculosis). Particulars: 50 uM. This is another data set of the same source.
Data set [13] has the same target.
The target is the same in data set [14]. The source holds these as a separate data set.
Data set [15] has the same target. The source holds these as a separate data set.
Data set [16] deals with T3, Adenosine receptor A1 (Homo sapiens) (UniProt P30542).
T3 sequence (whole entry): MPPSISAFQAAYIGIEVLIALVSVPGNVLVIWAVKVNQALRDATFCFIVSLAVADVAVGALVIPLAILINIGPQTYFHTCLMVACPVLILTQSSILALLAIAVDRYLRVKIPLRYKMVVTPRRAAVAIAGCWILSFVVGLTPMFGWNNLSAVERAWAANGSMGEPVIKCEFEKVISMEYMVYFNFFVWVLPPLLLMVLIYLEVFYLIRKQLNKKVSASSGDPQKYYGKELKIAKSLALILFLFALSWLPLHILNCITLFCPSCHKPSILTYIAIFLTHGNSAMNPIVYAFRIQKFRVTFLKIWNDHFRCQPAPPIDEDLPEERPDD
As to the kind of experiment: Inhibition of adenosine A1 receptor (unknown origin) at 30 uM.

Data set [17] has as its target T4, Adenosine receptor A3 (Homo sapiens) (UniProt P0DMS8).
T4 sequence (whole entry): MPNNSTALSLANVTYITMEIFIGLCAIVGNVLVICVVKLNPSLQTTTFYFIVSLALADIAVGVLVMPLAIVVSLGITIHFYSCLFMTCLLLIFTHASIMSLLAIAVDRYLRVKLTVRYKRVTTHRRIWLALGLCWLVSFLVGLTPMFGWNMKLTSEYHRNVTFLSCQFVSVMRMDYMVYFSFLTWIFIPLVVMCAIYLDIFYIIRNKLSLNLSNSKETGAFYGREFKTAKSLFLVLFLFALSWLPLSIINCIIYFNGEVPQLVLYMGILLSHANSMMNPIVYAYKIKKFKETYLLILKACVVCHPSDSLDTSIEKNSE
Briefly: Inhibition of adenosine A3 receptor (unknown origin) at 30 uM.

The species named for data set [18] is Homo sapiens. As to the kind of experiment: Inhibition of angiotensin receptor (unknown origin) at 30 uM.
The target in data set [19] is T5, Adenosine receptor A1 (Homo sapiens, UniProt P30542).
T5 sequence (P30542 whole entry): T3 sequence (whole entry)
Briefly: Inhibition of adenosine A1 receptor (unknown origin).

Data set [20] has as its target 5-hydroxytryptamine receptor 2B (Homo sapiens, UniProt P41595). Briefly: Inhibition of 5HT2B receptor (unknown origin).
The target in data set [21] is Phosphodiesterase 4 (Homo sapiens, UniProt P27815+Q08499+Q07343+Q08493). Briefly: Inhibition of PDE4 (unknown origin). In kind it is protein assay.
Data set [22] has as its system Mycobacterium tuberculosis. As to the kind of experiment: Antitubercular activity against Mycobacterium tuberculosis. In kind it is functional.

Each structure is given as a SMILES string. ≈ marks a conversion by molar mass, not a printed value. Some results are limits rather than exact numbers.

One may read the IC50 as the midpoint of a concentration-inhibition curve. What is called MIC is the smallest concentration in the dilution series that meets the test's criterion for growth inhibition. Broadly, the fraction unbound is free concentration divided by total concentration. A higher fraction unbound goes with much free substance. By solubility is commonly meant how much of the substance goes into solution per volume. As a reminder, the Kd is the concentration at which binding is half-saturated. By ΔTm is commonly meant the change in melting temperature against a reference sample. One may read the inhibition as the change of the read-out against control, counted positive when it falls. A higher inhibition goes with strong suppression.

Cytochrome P450 3A4, sequence (P08684 whole entry): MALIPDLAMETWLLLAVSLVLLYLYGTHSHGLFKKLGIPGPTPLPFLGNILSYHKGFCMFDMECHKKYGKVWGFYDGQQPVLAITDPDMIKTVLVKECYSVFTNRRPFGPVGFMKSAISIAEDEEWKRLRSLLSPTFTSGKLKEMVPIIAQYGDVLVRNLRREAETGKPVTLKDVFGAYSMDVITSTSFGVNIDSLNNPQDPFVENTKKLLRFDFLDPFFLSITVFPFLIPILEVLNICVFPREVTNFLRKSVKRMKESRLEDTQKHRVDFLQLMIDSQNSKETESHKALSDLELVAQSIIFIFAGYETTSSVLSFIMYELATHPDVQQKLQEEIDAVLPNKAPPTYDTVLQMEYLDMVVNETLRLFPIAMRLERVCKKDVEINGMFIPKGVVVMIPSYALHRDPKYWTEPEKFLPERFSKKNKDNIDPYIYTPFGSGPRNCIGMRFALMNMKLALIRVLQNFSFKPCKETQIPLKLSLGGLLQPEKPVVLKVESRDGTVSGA
5-hydroxytryptamine receptor 2B, sequence (P41595 whole entry): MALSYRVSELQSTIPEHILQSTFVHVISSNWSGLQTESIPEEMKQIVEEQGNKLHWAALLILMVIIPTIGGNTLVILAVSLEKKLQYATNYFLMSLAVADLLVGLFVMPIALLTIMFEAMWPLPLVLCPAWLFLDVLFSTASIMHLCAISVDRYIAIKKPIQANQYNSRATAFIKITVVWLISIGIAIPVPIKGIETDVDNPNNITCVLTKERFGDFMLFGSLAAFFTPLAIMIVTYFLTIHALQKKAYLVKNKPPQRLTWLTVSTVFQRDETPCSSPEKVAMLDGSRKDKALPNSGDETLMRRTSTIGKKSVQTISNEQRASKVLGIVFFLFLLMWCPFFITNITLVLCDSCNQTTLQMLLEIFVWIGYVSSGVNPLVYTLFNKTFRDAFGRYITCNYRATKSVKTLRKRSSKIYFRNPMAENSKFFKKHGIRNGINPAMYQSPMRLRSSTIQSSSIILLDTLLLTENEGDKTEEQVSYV

For `CCCCCCc1ccc(Oc2ccccc2C)c(O)c1`, half-maximal inhibition in data set [1] (IC50) required 22 nM.

`O=C1CC(c2nc3ccccc3n2Cc2ccccc2)CN1C1CCCCC1` (configuration not stated): the half-inhibitory concentration (IC50) in data set [2] is 1000 nM. In addition, the MIC in data set [3] was > 64 µM.

Take `COC(=O)c1cnc2ccc(C#N)cc2c1NCCCc1ccccc1`: in data set [2], the IC50 turned out to be 20 nM. In addition, the minimal inhibitory concentration (MIC) in data set [3] is > 64 µM.

Consider `Cc1csc([C@](C)(O)c2nnc(Nc3ccn(Cc4c(F)cccc4F)n3)s2)n1`, for which the IC50 in data set [4] was 1900 nM; in [2], 3 nM. The molecule also returned an unbound share (fraction unbound) in data set [5] of 0.034. The amount in solution in data set [6] (solubility) came to 208 µM (≈ 90.4 µg/mL). Further, the MCC at 168 h in data set [7] is 78 µM. Moreover, the Kd was determined as 11.5 nM in [8], 13.7 nM in [9] and 9300 nM in data set [10]. Also, in [3], the MIC was 0.19 µM. Also, the ΔTm in data set [11] was determined as 69.3 °C; in [12] it was 55 °C. Besides, the Tm stood at 56.5 °C in data set [13], 55.2 °C in data set [14] and 54.2 °C in [15].

Consider `Cc1csc(C(C)(O)c2nnc(Nc3cc(C4CC4)n(Cc4c(F)cccc4F)n3)s2)n1` (racemic), for which the IC50 in data set [2] came to 970 nM. For the same molecule, the minimal inhibitory concentration (MIC) in data set [3] was > 12.5 µM.

In the case of `Cc1csc(C(C)(O)c2nnc(NCC3CN(Cc4c(F)cccc4F)C(=O)O3)s2)n1` (racemic), the IC50 in data set [2] was 400 nM. In data set [3], the minimal inhibitory concentration (MIC) is > 100 µM.

On to `Cc1csc(C(C)(O)c2nnc(NC(=O)c3ccn(Cc4c(F)cccc4F)n3)s2)n1` (racemic), for which, in [2], the IC50 is 34000 nM. Further, the MIC in data set [3] was > 100 µM.

Consider `Cc1csc(C(C)(O)c2nnc(Nc3ccn(Cc4c(F)cccc4F)n3)s2)n1` (racemic), for which the IC50 in data set [2] stood at 4 nM. In data set [3], the MIC was 0.5 µM.

With `Cc1csc(C(C)(O)c2nnc(Nc3cnn(Cc4c(F)cccc4F)c3)s2)n1` (racemic), in data set [2], the IC50 came to 234 nM. Besides, in data set [3], the MIC came out at 7.5 µM.

Consider `Cc1csc(C(C)(O)c2nnc(Nc3ncn(Cc4c(F)cccc4F)n3)s2)n1` (racemic), for which the inhibition came out at 63% in [16], 70% in [17] and 69% in data set [18]. Further, the values for the IC50 in data set [4] and in data set [2] were 48000 nM and 30 nM, respectively. The fraction unbound in data set [5] came to 0.143. Further, the solubility in data set [6] amounted to 69 µM (≈ 30 µg/mL). The MCC at 168 h in data set [7] was > 100 µM. In [3], the MIC worked out at 0.391 µM.

Regarding `Cc1csc(C(C)(O)c2nnc(NC(=O)Cc3c(F)cccc3F)s2)n1` (racemic), the concentration for half-maximal inhibition (IC50) in [19] was 21000 nM; in data set [20], 64000 nM; in [21] it was 23000 nM; in data set [4] it was > 50000 nM; in data set [2], 200 nM. In addition, the fraction unbound in [5] worked out at 0.019. This molecule returned a solubility in data set [6] of 26 µM (≈ 10.3 µg/mL). In [7], the MCC at 168 h is > 100 µM. For the same molecule, in data set [3], the MIC stood at 3.75 µM.

For `Cc1csc(C(C)(O)c2nnc(Nc3cccc(Cc4c(F)cccc4F)n3)s2)n1` (racemic), the IC50 in data set [2] is < 2 nM. In [3], the MIC amounted to 3.13 µM.

In the case of `Cc1csc(C(C)(O)c2nnc(Nc3nccc(Cc4c(F)cccc4F)n3)s2)n1` (racemic), the concentration for half-maximal inhibition (IC50) in data set [2] is < 2 nM. In data set [3], the MIC is 12.5 µM.

`NNC(=O)c1ccncc1` [ISONIAZID]: the MIC in data set [3] was found to be 0.03 µg/mL; in data set [22], 0.05 µM (≈ 0.00686 µg/mL).

Take `COc1c(N2C[C@@H]3CCCN[C@@H]3C2)c(F)cc2c(=O)c(C(=O)O)cn(C3CC3)c12` [MOXIFLOXACIN]: the minimal inhibitory concentration (MIC) in [3] was 0.12 µg/mL.

In the case of `CC/C(C)=C1\OC(=O)[C@H](C)[C@H](O)[C@H](Cc2cccnc2)NC(=O)[C@@H](NC(=O)c2ncccc2O)[C@@H](C)OC1=O` [PYRIDOMYCIN], the lowest concentration to inhibit growth in data set [22] (MIC) was 0.57 µM (≈ 0.308 µg/mL).

On to `CO[C@H]1/C=C/O[C@@]2(C)Oc3c(C)c(O)c4c(O)c(c(/C=N/N5CCN(C)CC5)c(O)c4c3C2=O)NC(=O)/C(C)=C\C=C\[C@H](C)[C@H](O)[C@@H](C)[C@@H](O)[C@@H](C)[C@H](OC(C)=O)[C@@H]1C` [RIFAMPIN], for which the MIC in data set [3] amounted to 0.007 µg/mL.

In the case of `Oc1cc(Cl)ccc1Oc1ccc(Cl)cc1Cl` [TRICLOSAN], in data set [22], inhibition of growth (MIC) required 64 µM (≈ 18.5 µg/mL).
